Published values of several laboratories.
Target: Muscle, skeletal receptor tyrosine-protein kinase (MUSK, Homo sapiens, UniProt O15146)
Sequence (O15146 1-869, as in one of the studies): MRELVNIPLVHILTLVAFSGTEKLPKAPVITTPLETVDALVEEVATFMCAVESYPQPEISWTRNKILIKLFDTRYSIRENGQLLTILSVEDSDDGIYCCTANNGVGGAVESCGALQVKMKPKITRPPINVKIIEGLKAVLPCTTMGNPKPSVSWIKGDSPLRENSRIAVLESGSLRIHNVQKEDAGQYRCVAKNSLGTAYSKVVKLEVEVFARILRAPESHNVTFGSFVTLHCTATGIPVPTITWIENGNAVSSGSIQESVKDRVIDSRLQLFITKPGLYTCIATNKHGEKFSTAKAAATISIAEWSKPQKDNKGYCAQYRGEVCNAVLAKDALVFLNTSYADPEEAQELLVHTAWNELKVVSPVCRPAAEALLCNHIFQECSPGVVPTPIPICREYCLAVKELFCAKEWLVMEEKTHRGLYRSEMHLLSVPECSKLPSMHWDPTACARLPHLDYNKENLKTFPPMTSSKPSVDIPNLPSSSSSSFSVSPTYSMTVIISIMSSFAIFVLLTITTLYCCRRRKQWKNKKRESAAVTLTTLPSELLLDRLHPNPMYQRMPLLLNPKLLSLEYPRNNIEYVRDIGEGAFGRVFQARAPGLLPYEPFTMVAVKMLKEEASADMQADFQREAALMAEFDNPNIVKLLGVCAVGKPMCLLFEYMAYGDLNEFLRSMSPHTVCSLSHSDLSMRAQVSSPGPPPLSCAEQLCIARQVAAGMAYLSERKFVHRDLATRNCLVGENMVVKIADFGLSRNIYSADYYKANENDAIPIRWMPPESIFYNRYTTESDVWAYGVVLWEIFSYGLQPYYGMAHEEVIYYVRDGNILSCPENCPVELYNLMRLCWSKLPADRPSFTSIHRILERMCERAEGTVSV

CS(=O)(=O)NCC[C@H](NC(=O)c1cncc2c1cnn2-c1ccc(F)cc1)c1ccnc(S(C)(=O)=O)c1 — remaining binding (cell-free assay; competition with immobilised ligand; 1 µM): 100%
Oc1cccc(-c2nc(N3CCOCC3)c3oc4ncccc4c3n2)c1 — remaining signal (cell-free assay; 0.5 µM): 87.8%
Nc1ncnc2occ(-c3ccc(NC(=O)Nc4cc(C(F)(F)F)ccc4F)cc3)c12 — remaining signal (cell-free assay; inhibitor; 20 µM): 0%
CC(C)(O)[C@H]1CC[C@H](Nc2ccc3ncc(-c4cccc(C(F)(F)F)c4)n3n2)CC1 — remaining activity (enzyme activity; inhibitor; 1 µM): 23.7%
O=C(Nc1cnn(-c2csc(C(=O)NC3COC3)c2)c1)Nc1ccccc1Cl — remaining activity (enzyme activity; inhibitor; 5 µM): 94.5%
NS(=O)(=O)c1cc(NC(=O)Cc2ccccc2)ccc1Oc1cccc(Cl)c1 — remaining binding (cell-free assay; competition with immobilised ligand; 1 µM): 100%
CCN(CC)c1ccc(C2=NNC(=O)CC2C)cc1[N+](=O)[O-] (centres unmarked) — remaining activity (enzyme activity; inhibitor; 10 µM): 85%
CC/C(=N\NC(=O)NCc1cccc(O)c1)c1ccc(O)c(C)c1O — inhibition (enzyme activity; inhibitor; 0.1 µM): -3.4%
CNCc1ccccc1-c1csc([C@H](C)Nc2nc(C)nc3cc(OC)c(OC)cc23)c1 — remaining binding (cell-free assay; competition with immobilised ligand; 1 µM): 90%
Cc1ccc(Nc2nccc(N(C)c3ccc4c(C)n(C)nc4c3)n2)cc1S(N)(=O)=O — inhibition (enzyme activity; inhibitor; 0.3 µM): 75%
COc1cc2c(N3CCN(C(=O)Nc4ccc(OC(C)C)cc4)CC3)ncnc2cc1OCCCN1CCCCC1 — remaining signal (cell-free assay; 0.5 µM): 99.6%
CC(=O)C1=C(C)N(c2cccc(C(F)(F)F)c2)C(=O)N[C@@H]1c1ccc(C#N)nc1 — remaining binding (cell-free assay; competition with immobilised ligand; 1 µM): 100%
COc1cc2ncnc(Nc3ccc(Oc4ccccc4)cc3C)c2cc1OC — inhibition (enzyme activity; inhibitor; 1 µM): 4%
CC(C)(C)c1nc2c(s1)c1nc(N)ncc1c1ccc(NS(=O)(=O)c3c(F)cccc3F)c(F)c12 — remaining activity (enzyme activity; inhibitor; radiometric; 1 µM): 80%
CNC(=O)c1cc(Oc2ccc(NC(=O)Nc3ccc(Cl)c(C(F)(F)F)c3)cc2)ccn1 — inhibition (enzyme activity; inhibitor; 10 µM): 100%
C[C@H](NC(=O)c1cnc2n1[C@](C)(Cc1ccc(C#N)cc1)C(=O)N2c1cc(Cl)c(F)c(Cl)c1)C(=O)NC1(c2ccccn2)CC1 — remaining binding (cell-free assay; competition with immobilised ligand; 1 µM): 100%
CCCOc1ccc(OC)c(F)c1C(=O)c1ccc(C(=O)N[C@@H]2CNC[C@H]2NC(=O)c2ccc3[nH]ncc3c2)cc1 — remaining activity (enzyme activity; inhibitor; 0.1 µM): 65%
